# Tests used:
# [1] = tested on: MDA-MB-231; assay: Cytotoxicity against human MDA-MB-231 cells assessed as decrease in cell viability after 72 hrs by CellTiter-Glo luminescence assay; assay type: functional, cell-based; conditions: MDA-MB-231, 72 h
# Procedure, shortened: (§1)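 Breast cancer lines were maintained in RPMI 1640 with 10% FBS and pen/strep at 37 °C and 5% CO2. Cells were plated at 1000/well, allowed 24 h, then treated 72 h with agents at 1.5–100 μM (diluted in phosphate buffer from a 100 mM DMSO stock). Paclitaxel at 0.01–10 μM served as the reference. Luminescent ATP read-out was used, with IC50 computed relative to 0.1% DMSO controls.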
# [2] = tested on: MDA-MB-468; assay: Cytotoxicity against human MDA-MB-468 cells assessed as decrease in cell viability after 72 hrs by CellTiter-Glo luminescence assay; assay type: functional, cell-based; conditions: MDA-MB-468, 72 h; procedure, shortened: as §1
# [3] = tested on: MCF-10A; assay: Cytotoxicity against human MCF10A cells assessed as decrease in cell viability after 72 hrs by CellTiter-Glo luminescence assay; assay type: cell-based
# Procedure, shortened: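 MCF10A (non-tumorigenic breast epithelial) cells were grown with 5% horse serum, 20 ng/mL EGF, 0.5 μg/mL hydrocortisone, 10 μg/mL insulin, and pen/strep at 37 °C and 5% CO2. Cells were seeded at 1000/well for 24 h, then exposed 72 h to 1.5–100 μM test agent diluted in phosphate buffer from a 100 mM DMSO stock. Viability was read by ATP luminescence. IC50 was calculated versus 0.1% DMSO-treated cells.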
# [4] = tested on: MCF7; assay: Cytotoxicity against human MCF7 cells assessed as decrease in cell viability after 72 hrs by CellTiter-Glo luminescence assay; assay type: functional, cell-based; conditions: MCF7, 72 h; procedure, shortened: as §1
smiles,measurement,setting,value
COc1cc2cc(CO)c3c(c2cc1OC)CC1CCCN1C3 (racemic),IC50,[1],> 10 µM
same,IC50,[2],> 10 µM
same,IC50,[3],> 10 µM
same,IC50,[4],> 10 µM
COc1cc2c3c(c4ccc(OC)c(Cl)c4c2cc1OC)CN1CCCC1C3 (racemic),IC50,[1],0.48 µM
same,IC50,[2],0.038 µM
same,IC50,[3],10.7 µM
same,IC50,[4],0.91 µM
COc1cc2cc([C@@H]3[C@@H](C(C)=O)[C@H](C(C)=O)[C@@H]3c3cc4cc(OC)c(OC)cc4c4c3CN3CCC[C@@H]3C4)c3c(c2cc1OC)C[C@@H]1CCCN1C3,IC50,[1],> 10 µM
same,IC50,[2],> 10 µM
same,IC50,[3],> 10 µM
same,IC50,[4],> 10 µM
CC(=O)O[C@H]1C(=O)[C@@]2(C)[C@H]([C@H](OC(=O)c3ccccc3)[C@]3(O)C[C@H](OC(=O)[C@H](O)[C@@H](NC(=O)c4ccccc4)c4ccccc4)C(C)=C1C3(C)C)[C@]1(OC(C)=O)CO[C@@H]1C[C@@H]2O [PACLITAXEL],IC50,[1],0.059 µM
same,IC50,[2],0.0061 µM
same,IC50,[3],0.0058 µM
same,IC50,[4],0.0088 µM
COc1cc2cc([C@@H]3[C@H](C(C)=O)[C@@H](C(C)=O)[C@@H]3c3cc4cc(OC)c(OC)cc4c4c3CN3CCC[C@@H]3C4)c3c(c2cc1OC)C[C@@H]1CCCN1C3,IC50,[1],> 10 µM
same,IC50,[2],7.4 µM
same,IC50,[3],> 10 µM
same,IC50,[4],> 10 µM
COc1cc2cc(C3C(C(C)=O)C(C(C)=O)C3c3cc4cc(OC)c(OC)cc4c4c3CN3CCCC3C4)c3c(c2cc1OC)CC1CCCN1C3 (racemic),IC50,[1],> 10 µM
same,IC50,[2],> 10 µM
same,IC50,[3],> 10 µM
same,IC50,[4],> 10 µM

# Reference: ChEMBL document CHEMBL4130447, “A Bis-benzopyrroloisoquinoline Alkaloid Incorporating a Cyclobutane Core and a Chlorophenanthroindolizidine Alkaloid with Cytotoxic Activity from Ficus fistulosa var. tengerensis” (J Nat Prod, 2017)
